From publication PMC3266058 (Journal of Medicinal Chemistry, 2011)
Where two headings read alike, the source gives them in different places.

Assays:
[1] = test system: colon 26 murine tumor cell line; details: read-out: cytotoxicity IC50, colon 26; ref 9a; cited from earlier work
[2] = test system: A549 cells; test: Antiproliferative MTT assay, A549; format: cell-based; details: Homo sapiens, A549, 72 h, read-out: IC50 A549
[3] = test system: MCF-7 cells; test: Antiproliferative MTT assay, MCF-7; format: cell-based; details: Homo sapiens, MCF7, 72 h, read-out: IC50 MCF-7
[4] = test system: HL-60 cells; test: Antiproliferative MTT assay, HL-60; format: cell-based; details: Homo sapiens, HL-60, 72 h, read-out: IC50 HL-60
[5] = test system: HeLa cells; test: Antiproliferative MTT assay, HeLa; format: cell-based; details: Homo sapiens, 72 h, read-out: IC50 HeLa
[6] = test system: Jurkat cells; test: Antiproliferative MTT assay, Jurkat; format: cell-based; details: Homo sapiens, 72 h, read-out: IC50 Jurkat
How it was run: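 Cells (8 × 10^3 per well in complete medium) settled 18 h at 37 °C, 5% CO2, then medium replaced with fresh medium holding test compound at a range of concentrations (10 mM DMSO stocks; final DMSO ≤0.25%) for 72 h at 37 °C. Viability read by MTT.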

[7] = test system: Bcl-2; test: Western blot, Bcl-2 in HeLa cells; format: cell-based, human; details: after 48 h
How it was run: (§1)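 HeLa cells were treated with test compound (DMSO ≤0.25%) for the indicated times, then washed twice in ice-cold PBS. They were lysed on ice for 30 min and spun at 15000g, 4 °C, 10 min; protein was measured by BCA. 20 μg was run on 7.5–15% SDS-PAGE and transferred to PVDF. Membranes were blocked overnight at 4 °C, then probed 2 h at room temperature with primary antibodies (total caspase-3, cleaved caspase-9, cyclin B, Bcl-2, Bax, XIAP). Peroxidase secondary was applied for 60 min, with ECL detection and β-actin reprobe as the loading control.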

[8] = biological target: bovine brain tubulin (Bos taurus, UniProt P81947+Q6B856); test: Inhibition of tubulin polymerization; format: biochemical; details: tubulin assembly assay
[9] = test system: caspase-3; test: Western blot, caspase-3 in HeLa cells; format: cell-based, human; details: 24 or 48 h
How it was run: as §1

[10] = test system: XIAP; test: Western blot, XIAP in HeLa cells; format: cell-based, human; details: 24 or 48 h
How it was run: as §1

[11] = test system: caspase-9; test: Western blot, caspase-9 in HeLa cells; format: cell-based, human; details: 24 or 48 h
How it was run: as §1

[12] = test system: HeLa cells; test: Mitochondrial membrane potential; format: cell-based, human; details: JC-1, 24 or 48 h
How it was run: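 HeLa cells in DMEM with 10% FBS were incubated 24 or 48 h with test compound (final DMSO ≤0.25%), then stained with the cationic dye JC-1 and analysed by flow cytometry. Polarized mitochondria give red aggregate emission (590 nm); depolarized ones give monomer emission (530 nm). Data are mean ± SEM of three independent experiments.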

[13] = test system: Bax; test: Western blot, Bax in HeLa cells; format: cell-based, human
How it was run: as §1

[14] = test system: cyclin B1; test: Western blot, cyclin B1 in HeLa cells; format: cell-based, human; details: 24 and 48 h
How it was run: as §1

[15] = test system: HeLa cells; test: Flow cytometric cell cycle analysis; format: cell-based, human; details: 24 h
How it was run: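 Exponentially growing HeLa cells (5 × 10^5), grown in DMEM with 10% FBS and penicillin/streptomycin, were exposed to 15–250 nM test compound for 24 h, with DMSO ≤0.25%. Cells were fixed in ice-cold 70% ethanol, treated with lysis buffer containing RNase A and 0.1% Triton X-100, and stained with propidium iodide. DNA content was measured by flow cytometry. Results are mean ± SEM of three independent experiments.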

[16] = test system: HeLa cells; test: Annexin-V/PI apoptosis assay; format: cell-based, human; details: 24 or 48 h, vs control
How it was run: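 HeLa cells grown in DMEM with 10% FBS, penicillin G and streptomycin, then exposed to test compound (10 mM DMSO stocks; final DMSO ≤0.25%). Phosphatidylserine exposure was read by flow cytometry after annexin-V-FITC labelling per kit instructions, with simultaneous PI staining. Excitation was 488 nm, with emission filters at 525 nm (FITC) and 585 nm (PI).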

[17] = Body weight of treated xenograft mice; format: in vivo, BALB/c-nu nude mice; details: 100 mg/kg intraperitoneally, 3 doses; whole treatment period
How it was run: (§2)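 Female BALB/c-nu nude mice, 4 weeks old (15−18 g), kept pathogen-free. HT-29 cells at 1 × 10^7 cells/mL in serum-free RPMI 1640 were injected (0.2 mL) subcutaneously in the back. At ~300 mm3, 18 mice were randomised to vehicle or treatment groups (six per group). Test compound was given in DMSO i.p. at 0.01 mL/g (100 mg/kg) on days 0, 2 and 4. Tumour size (caliper, V = LW²/2) and body weight were recorded at each time point. Results are mean ± SEM; two-sided Student's t test.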

[18] = test system: HeLa cells; test: Mitochondrial ROS production; format: cell-based, human; details: HE and H2-DCFDA, 24 or 48 h, vs control cells
How it was run: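 HeLa cells were cultured in DMEM with 10% FBS and antibiotics and exposed to test compound for 24 or 48 h, with final DMSO ≤0.25%. Cells were then stained with hydroethidine or H2-DCFDA, and ROS were measured by flow cytometry. Data are mean ± SEM of three independent experiments.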

[19] = test system: six human cancer cell lines (HeLa, A549, HL-60, Jurkat, MCF-7, HT-29); test: Antiproliferative activity over the panel of six human cancer cell lines; format: cell-based; details: all cell lines
[20] = test system: HT-29 xenograft; test: In vivo antitumor activity, HT-29 xenograft; parameters: species or system BALB/c-nu nude mice; details: 100 mg/kg intraperitoneally, days 0, 2 and 4; end of observation period (day 24)
How it was run: as §2

[21] = test system: LoVo cells; details: read-out: IC50 LoVo; parental line; ref 13c; cited from earlier work
[22] = test system: LoVo^Doxo cells; details: ref 13c, cited from earlier work
[23] = test system: A549 cells; details: read-out: IC50 A549 (Table 3); parental line; ref 13c; cited from earlier work
[24] = test system: A549-T12 cells; details: ref 13c, cited from earlier work
[25] = test system: CEM cells; details: read-out: IC50 CEM; parental line; ref 13c; cited from earlier work
[26] = test system: CEM^Vbl100 cells; details: ref 13c, cited from earlier work
[27] = ratio of IC50 in resistant and nonresistant cell lines

Chain of bovine brain tubulin (P81947 whole entry): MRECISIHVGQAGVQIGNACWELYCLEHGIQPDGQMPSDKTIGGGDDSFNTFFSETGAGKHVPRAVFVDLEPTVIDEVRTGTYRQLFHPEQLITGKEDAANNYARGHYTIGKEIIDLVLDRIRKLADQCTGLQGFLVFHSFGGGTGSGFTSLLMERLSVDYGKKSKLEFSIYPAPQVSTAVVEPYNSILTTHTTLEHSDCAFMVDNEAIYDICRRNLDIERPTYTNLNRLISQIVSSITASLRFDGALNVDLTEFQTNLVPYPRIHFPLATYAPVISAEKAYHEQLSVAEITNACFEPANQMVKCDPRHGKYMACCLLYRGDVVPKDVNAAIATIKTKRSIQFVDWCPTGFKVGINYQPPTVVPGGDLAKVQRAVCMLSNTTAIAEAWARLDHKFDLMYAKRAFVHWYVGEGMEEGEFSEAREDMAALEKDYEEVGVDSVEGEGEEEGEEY
Chain of bovine brain tubulin (Q6B856 whole entry): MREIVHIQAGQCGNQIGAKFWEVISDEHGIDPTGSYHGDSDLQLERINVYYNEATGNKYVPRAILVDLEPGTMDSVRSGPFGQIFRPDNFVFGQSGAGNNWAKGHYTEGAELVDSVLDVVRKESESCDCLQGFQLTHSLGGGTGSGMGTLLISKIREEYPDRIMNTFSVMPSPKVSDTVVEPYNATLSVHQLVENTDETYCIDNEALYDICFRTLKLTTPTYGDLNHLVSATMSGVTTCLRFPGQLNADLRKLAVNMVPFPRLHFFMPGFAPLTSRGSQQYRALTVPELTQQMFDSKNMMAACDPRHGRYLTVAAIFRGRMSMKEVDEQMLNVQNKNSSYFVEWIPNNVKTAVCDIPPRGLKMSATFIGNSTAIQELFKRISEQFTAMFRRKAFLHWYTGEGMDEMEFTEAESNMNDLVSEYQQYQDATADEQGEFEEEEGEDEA

With `COc1ccc(-c2nnnn2-c2cc(OC)c(OC)c(OC)c2)cc1N` [1-(3,4,5-trimethoxyphenyl)-5-(4-methoxy,3-aminophenyl)-1H-tetrazole] as the compound, how does the IC50 [1] read?
The IC50 was 0.0072 µM.

For `CCOc1ccc(-c2ncnn2-c2cc(OC)c(OC)c(OC)c2)cc1` [3a], which IC50 [2] is on record?
Its IC50 is 0.1 ± 0.02 µM.

What about the IC50 [3] of the same compound?
The IC50 was 0.05 ± 0.009 µM.

What about the IC50 [4] of the same compound?
Its IC50 is 0.02 ± 0.003 µM.

And the IC50 [5]?
The IC50 was 0.015 ± 0.004 µM.

And the IC50 [6]?
The IC50 was 0.005 ± 0.0002 µM.

With `CCOc1ccc(-c2nnnn2-c2cc(OC)c(OC)c(OC)c2)cc1` [4l, 1-(3,4,5-Trimethoxyphenyl)-5-(4-ethoxyphenyl)-1H-tetrazole] as the compound, how does the “Bcl-2 expression” value [7] read?
Its value is “only slightly affected”.

And the “fold more potent than 5b in tubulin assembly” value [8]?
Its value is 2 fold.

What about the “caspase-3 activation” value [9] of the same compound?
The value was “activation of caspase-3”.

And the “XIAP expression” value [10]?
Its value is “strongly reduced”.

What about the “caspase-9 activation” value [11] of the same compound?
The value was “induced activation of caspase-9”.

What about the “cells with depolarized mitochondria” value [12] of the same compound?
The value was “induced a time and concentration-dependent increase in the proportion of cells with depolarized mitochondria”.

What about the “Bax expression” value [13] of the same compound?
Its value is “no effect”.

What about the “cyclin B1 expression” value [14] of the same compound?
The value was “marked increase in cyclin B1 expression”.

What about the “lowest concentration with a rise in G2/M cells” value [15] of the same compound?
The value was 30 nM.

And the “annexin-V positive cells” value [16]?
The value was “induced an accumulation of annexin-V positive cells”.

What about the “body weight change of treated animals” value [17] of the same compound?
Its value is “no significant weight changes”.

And the “ROS production” value [18]?
The value was “induced the production of significant amounts of ROS”.

For `CCCCOc1ccc(-c2nnnn2-c2cc(OC)c(OC)c(OC)c2)cc1` [4o, 5-(4-Butoxyphenyl)-1-(3,4,5-trimethoxyphenyl)-1H-tetrazole], which “antiproliferative activity” value [19] is on record?
Its value is “inactive”.

For `CCCCCOc1ccc(-c2nnnn2-c2cc(OC)c(OC)c(OC)c2)cc1` [4p, 1-(3,4,5-Trimethoxyphenyl)-5-(4-(pentyloxy)phenyl)-1H-tetrazole], which “antiproliferative activity” value [19] is on record?
The value was “inactive”.

With `CCOc1ccc(-n2nnnc2-c2cc(OC)c(OC)c(OC)c2)cc1` [5b, 5-(3,4,5-Trimethoxyphenyl)-1-(4-ethoxyphenyl)-1H-tetrazole] as the compound, how does the “cells with depolarized mitochondria” value [12] read?
The value was “induced a time and concentration-dependent increase in the proportion of cells with depolarized mitochondria”.

And the “lowest concentration with a rise in G2/M cells” value [15]?
The value was 30 nM.

What about the “annexin-V positive cells” value [16] of the same compound?
Its value is “induced an accumulation of annexin-V positive cells”.

And the “ROS production” value [18]?
The value was “induced the production of significant amounts of ROS”.

For `COc1ccc(/C=C\c2cc(OC)c(OC)c(OC)c2)cc1O` [compound 1, combretastatin A-4], which “reduction in tumor growth vs vehicle” value [20] is on record?
Its value is 43.7%.

And the IC50 [6]?
The IC50 was 0.005 ± 0.0006 µM.

With `COc1cccc2c1C(=O)c1c(O)c3c(c(O)c1C2=O)C[C@@](O)(C(=O)CO)C[C@@H]3O[C@H]1C[C@H](N)[C@H](O)[C@H](C)O1` [doxorubicin] as the compound, how does the IC50 [21] read?
Its IC50 is 0.12 ± 0.03 µM.

And the “resistance ratio LoVoDoxo/LoVo” value [22, 27]?
The value was 109.6.

And the IC50 ([22]; read-out: IC50 LoVoDoxo, doxorubicin resistant line)?
Its IC50 is 13.2 ± 0.21 µM.

Which IC50 [23] does the source give for `CC(=O)O[C@H]1C(=O)[C@@]2(C)[C@H]([C@H](OC(=O)c3ccccc3)[C@]3(O)C[C@H](OC(=O)[C@H](O)[C@@H](NC(=O)c4ccccc4)c4ccccc4)C(C)=C1C3(C)C)[C@]1(OC(C)=O)CO[C@@H]1C[C@@H]2O` [paclitaxel] here?
Its IC50 is 0.0072 ± 0.0001 µM.

And the “resistance ratio A549-T12/A549” value [24, 27]?
Its value is 10.4.

What about the IC50 ([24]; read-out: IC50 A549-T12, paclitaxel resistant line) of the same compound?
Its IC50 is 0.0752 ± 0.0125 µM.

For `CC[C@]1(O)C[C@@H]2CN(CCc3c([nH]c4ccccc34)[C@@](C(=O)OC)(c3cc4c(cc3OC)N(C)[C@H]3[C@@](O)(C(=O)OC)[C@H](OC(C)=O)[C@]5(CC)C=CCN6CC[C@]43[C@@H]65)C2)C1` [vinblastine], which IC50 [25] is on record?
The IC50 was 0.0041 ± 0.0002 µM.

What about the “resistance ratio CEMVbl100/CEM” value [26, 27] of the same compound?
The value was 56.1.

And the IC50 ([26]; read-out: IC50 CEMVbl100, vinblastine resistant line)?
The IC50 was 0.23 ± 0.032 µM.
